In data set [1] the test system is human dermal fibroblast (HDF, human dermal cell line). Put plainly: MTT cytotoxicity assay, normal cells. The class given is cell-based. Conditions: read-out: IC50 HDF. Put shortly:
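Human dermal fibroblasts were maintained in DMEM with 10% FCS, 2 mM L-glutamine and 1% penicillin-streptomycin (37 °C, 5% CO2). They were seeded at 1 × 10^4 cells/ml, allowed to adhere overnight, then treated 96 h with serially diluted test compound (six final levels, 1–600) beside DMSO-matched vehicle and cisplatin controls. Then MTT 5 mg/ml was added for 4 h, formazan taken up in DMSO, and absorbance read at 540 nm, in triplicate. IC50 was fitted.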

The test system of data set [2] is glioblastoma (U-87 MG) cells. Put plainly: MTT cytotoxicity assay, U-87 MG. Type of data set: cell-based, human. Conditions: for SI U87 (selectivity index): IC50 in HDF / IC50 in U87, 96 h; for IC50: read-out: IC50 U87. Put shortly: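 U-87 MG cells were cultured in DMEM with 10% FCS, 2 mM L-glutamine and 1% penicillin-streptomycin at 37 °C, 5% CO2. Seeding was 1 × 10^4 cells/ml; after overnight adherence, test compound diluted in medium (six final levels, 1–600) was applied for 96 h alongside DMSO-matched and cisplatin controls. Read-out: MTT 5 mg/ml for 4 h, DMSO solubilisation, A540, in triplicate, IC50 fitted. SI = IC50 in HDF / IC50 in U87.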

Data set [3] deals with breast cancer (MCF7) cells. Nature of the data set: MTT cytotoxicity assay, MCF7. The class given is cell-based, human. The following applies: for SI MCF-7 (selectivity index): IC50 in HDF / IC50 in MCF-7, 96 h; for IC50: read-out: IC50 MCF-7. Put shortly: (§1)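 Cells were grown in RPMI 1640 with 10% FCS, 2 mM L-glutamine and 1% penicillin-streptomycin at 37 °C under 5% CO2. They were seeded at 1 × 10^4 cells/ml, left overnight to adhere, and exposed 96 h to test compound diluted in medium (six final levels, 1–600), with DMSO-matched and cisplatin controls. MTT at 5 mg/ml was added for 4 h, formazan dissolved in DMSO, and A540 read, in triplicate. IC50 was fitted from the data. SI = IC50 in HDF / IC50 in this line.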

Data set [4] deals with non-small cell lung cancer (A549) cells. Nature of the data set: MTT cytotoxicity assay, A549. The class given is cell-based, human. Conditions: for SI A549 (selectivity index): IC50 in HDF / IC50 in A549, 96 h; for IC50: read-out: IC50 A549. Put shortly:
as §1

For data set [5], the system named is HDF, U87, MCF-7 and A549 cells. Nature of the data set: Morphological analysis. Type of data set: cell-based, human. The following applies: 96 h, treatment at the respective IC50 for each cell line. Put shortly: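 HDF, U87, MCF-7 and A549 cells were seeded at 1 × 10^4 cells/ml in flat-bottom plates and adhered overnight. They were then treated 96 h with test compound serially diluted in medium (final 1–600 μM/ml). Controls were untreated and DMSO-matched wells, plus cisplatin at 1–100 μM/mL. Cells were fixed in ice-cold methanol for 30 min at 4 °C, stained with hematoxylin, and viewed by inverted light microscopy.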

Data set [6] is described as follows: DPPH radical scavenging assay.
The nature of data set [7]: ABTS radical scavenging assay.
Data set [8] has as its system Bacillus cereus (ATCC 11778). Put plainly: Agar diffusion test, B. cereus. The class given is cell-based. Conditions: ATCC11778, read-out: Zone of inhibition BC.
Data set [9] relates to Staphylococcus aureus (ATCC 10145). Put plainly: Agar diffusion test, S. aureus. The class given is cell-based. The following applies: ATCC10145, read-out: Zone of inhibition SA.
Data set [10] has as its system Escherichia coli (ATCC 25922). Nature of the data set: Agar diffusion test, E. coli. The following applies: ATCC25922, read-out: Zone of inhibition EC. The class given is cell-based.
Data set [11] relates to Pseudomonas aeruginosa (ATCC 13048). Nature of the data set: Agar diffusion test, P. aeruginosa. The class given is cell-based. Conditions: ATCC13048, read-out: Zone of inhibition PA.
The test system of the next data set is B. subtilis (ATCC 6633). Put plainly: Micro-broth dilution assay. Type of data set: cell-based. Conditions: Bacillus subtilis, ATCC6633, read-out: MIC BS.
Data set [12] concerns Bacillus cereus (ATCC 11778). Nature of the data set: Micro-broth dilution assay. Type of data set: cell-based. Conditions: ATCC11778, read-out: MIC BC.
The test system of data set [13] is Staphylococcus aureus (ATCC 10145). Put plainly: Micro-broth dilution assay. Type of data set: cell-based. The following applies: ATCC10145, read-out: MIC SA.
Data set [14] relates to Escherichia coli (ATCC 25922). Nature of the data set: Micro-broth dilution assay. The class given is cell-based. The following applies: ATCC25922, read-out: MIC EC.
In data set [15] the test system is Pseudomonas aeruginosa (ATCC 13048). Nature of the data set: Micro-broth dilution assay. Type of data set: cell-based. Conditions: ATCC13048, read-out: MIC PA.
In data set [16] the test system is Gram-positive and Gram-negative bacterial test strains. Put plainly: Antibacterial activity, whole panel of test strains. Type of data set: cell-based. The following applies: agar diffusion. Put shortly:
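Disc diffusion followed CLSI (2012). Test compound at 10, 50 and 100 μg/disc was loaded on 6-mm blank filter discs laid on Mueller Hinton agar seeded at 10^6 cells/ml. Strains were S. aureus ATCC 10145, B. cereus ATCC 11778, B. subtilis ATCC 6633, P. aeruginosa ATCC 13048 and E. coli ATCC 25922. Inhibition zones were recorded.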

Data set [17] has as its system cancer cell lines (U87, MCF-7 and A549) compared to normal cells (HDF). Put plainly: MTT cytotoxicity, cancer cell lines compared to normal cells. Type of data set: cell-based, human. The following applies: 96 h treatment. Put shortly:
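A549 and MCF7 grown in RPMI 1640, HDF and U87 in DMEM, each with 10% FCS, 2 mM L-glutamine, 1% pen-strep, 37 °C, 5% CO2. Cells at 1 × 10^4 cells/ml were adhered overnight, then exposed 96 h to test compound (final 1–600 […] in medium). Controls were blank, untreated, DMSO-matched and cisplatin (1–100 μM/mL). MTT 5 mg/ml for 4 h; DMSO-solubilised formazan read at 540 nm, triplicate. IC50 from curve fitting; selectivity index = HDF IC50 / cancer-line IC50.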

Molecules are shown by their SMILES. In brackets after ≈: the same amount, converted by molar mass. Read-outs that look alike come from different tables or passages of the source. Where only a bound is given, the exact number is not on record here.

As to `N.N.[Cl][Pt][Cl]` [Cisplatin, reference compound], the IC50 in [1] (MTT, 96 h treatment) is 40.9 ± 5.4 µM; in data set [2] (MTT, 96 h treatment) it was 28.3 ± 5.3 µM; in data set [3] (MTT, 96 h treatment), 26.9 ± 4.7 µM; in [4] (MTT, 96 h treatment) it was 30.4 ± 5.2 µM. Also, the “SI U87 (selectivity index)” value in data set [2] worked out at 1.5. Also, in data set [3], the “SI MCF-7 (selectivity index)” value is recorded as 1.5. Also, the “SI A549 (selectivity index)” value in data set [4] was 1.3. Moreover, in data set [5], the “morphological changes of treated cancer cells” value is “became rounded and separated from each other, shrank, and underwent nuclear condensation”.
Consider `COC(=O)c1cn(C2CC2)c2cc(N3CCN(C(=O)c4c(C)nnn4-c4ccc(C(F)(F)F)cc4)CC3)c(F)cc2c1=O` [Compound 6d, methyl 7-(4-(1-(4-trifluoromethylphenyl)-4-methyl-1H-1,2,3-triazole-5-carbonyl)piperazin-1-yl)-1-cyclopropyl-6-fluoro-4-oxo-1,4-dihydroquinoline-3-carboxylate], for which the IC50 worked out at 425 ± 18.5 µM in data set [1] (Homo sapiens, Fibroblast, 96 h); 3.82 ± 2.9 µM in data set [2] (Homo sapiens, U-87 MG, 96 h); 124 ± 10.6 µM in data set [3] (Homo sapiens, MCF7, 96 h); 308 ± 12.1 µM in data set [4] (Homo sapiens, A549, 96 h). In addition, the “SI U87 (selectivity index)” value in data set [2] turned out to be 111.4. For the same compound, the “SI MCF-7 (selectivity index)” value in [3] is listed as 3.4. Moreover, in [4], the “SI A549 (selectivity index)” value is recorded as 1.4. Further, the “IC50 ± SD, DPPH” value in [6] came out at 58.8 ± 1.7 µg/mL (≈ 98.2 µM). The “% inhibition ±SD, DPPH” value is listed as 13.8 ± 0.2% in data set [6] (5 μg/ml); 26.0 ± 0.9% in data set [6] (10 μg/ml); 42.1 ± 0.6% in data set [6] (25 μg/ml); 46.2 ± 0.3% in data set [6] (50 μg/ml); 68.7 ± 0.1% in data set [6] (100 μg/ml). The “IC50 ± SD, ABTS” value in [7] turned out to be 31.7 ± 1.9 µg/mL (≈ 53 µM). The “% inhibition ±SD, ABTS” value in data set [7] (5 μg/ml) was found to be 21.1 ± 1.0%; in data set [7] (10 μg/ml), 33.7 ± 0.7%; in data set [7] (25 μg/ml) it was 42.8 ± 0.3%; in data set [7] (50 μg/ml), 61.6 ± 0.6%; in [7] (100 μg/ml), 66.5 ± 0.6%. For the same compound, the zone of inhibition at 100 µg/disc in data set [8] is 9.6 ± 1.2 mm; in [9], 10.3 ± 0.6 mm; in data set [10] it was 8.3 ± 1.5 mm; in [11] it was 11.7 ± 0.6 mm. In addition, the zone of inhibition at 300 µg/disc in data set [8] worked out at 11 mm; in data set [9], 12.3 ± 0.6 mm; in data set [10], 10.3 ± 0.7 mm; in data set [11], 13 ± 0.3 mm. The zone of inhibition at 500 µg/disc was 13.3 ± 0.6 mm in data set [8], 14.6 ± 1.2 mm in [9], 12.6 ± 0.7 mm in data set [10] and 13.3 ± 0.6 mm in [11]. Besides, the MIC was more than 500 µg/mL with B. subtilis (ATCC 6633); more than 500 µg/mL in [12]; 500 µg/mL (≈ 835 µM) in data set [13]; more than 500 µg/mL in data set [14]; 500 µg/mL (≈ 835 µM) in data set [15]. The “inhibition zones, range over susceptible strains” value in data set [16] is given as 12–14 mm. Moreover, the “cytotoxic / anti-proliferative activity in words” value in data set [17] was “significant cytotoxic activity against only U-87 and MCF-7 cancer cell lines”.

Source of the values: publication PMC10731006 (Heliyon, 2023).
